# In PubChem BioAssay AID624007 (Broad Institute, 2012):
# A number with no mark means an inactive call.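 The calls were made as follows: active = compounds lowering the uptake signal whose fitted half-maximal concentration is at most twice their top valid dose; inconclusive = flat curve between 30% and 70% signal loss, or poor fit; inactive = opposite direction, flat near zero, or potency beyond limit.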
# Assay: DiI-HDL uptake inhibition in parental ldlA7 cells, dose response, counter-screen for SR-BI HDL uptake inhibitor project, cell-based, CHO ldlA7, fluorescence, dry powder, set 2 (AID 624007)
# Conditions: 3 h
# Summary of the method: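 assay system = ldlA7 CHO cells without LDL receptor, no mSR-BI overexpression | timing = 3 h exposure at 37 °C | signal = bottom-read fluorescence after PBS washes, excitation 550 nm, emission 595 nm | reagent = DiI-labelled HDL, 10 µg/mL final | doses = pin-transferred compounds | medium = HEPES-buffered (pH 7.4) F12 plus 0.5% fatty acid-free BSA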
smiles,measurement,setting,value
CC(C)NC(=O)Nc1ccc2c(c1)C(=O)N([C@H](C)CO)C[C@@H](C)[C@H](CN(C)S(=O)(=O)c1ccc(Cl)cc1)O2,"DiI-HDL uptake signal change vs neutral control (%), lower = more inhibition",at 0.001 nM,-2.43%
same,"DiI-HDL uptake signal change vs neutral control (%), lower = more inhibition",at 0.1 nM,5.95%
CC(C)NC(=O)Nc1ccc2c(c1)C(=O)N([C@@H](C)CO)C[C@H](C)[C@@H](CN(C)S(=O)(=O)c1ccc(Cl)cc1)O2,"DiI-HDL uptake signal change vs neutral control (%), lower = more inhibition",at 0.002 nM,5.3%
CC(C)NC(=O)Nc1ccc2c(c1)CC(=O)N([C@H](C)CO)C[C@@H](C)[C@H](CN(C)S(=O)(=O)c1ccc(Cl)cc1)O2,"DiI-HDL uptake signal change vs neutral control (%), lower = more inhibition",at 0.1 nM,4.77%
CC(C)NC(=O)Nc1ccc2c(c1)C(=O)N([C@H](C)CO)C[C@@H](C)[C@@H](CN(C)S(=O)(=O)c1ccc(Cl)cc1)O2,"DiI-HDL uptake signal change vs neutral control (%), lower = more inhibition",at 0.6 nM,5.71%
CC(C)NC(=O)Nc1ccc2c(c1)C(=O)N([C@@H](C)CO)C[C@@H](C)[C@@H](CN(C)S(=O)(=O)c1ccc(Cl)cc1)O2,"DiI-HDL uptake signal change vs neutral control (%), lower = more inhibition",at 1.6 nM,4.53%
CC(C)NC(=O)Nc1ccc2c(c1)C(=O)N([C@H](C)CO)C[C@H](C)[C@H](CN(C)S(=O)(=O)c1ccc(Cl)cc1)O2,"DiI-HDL uptake signal change vs neutral control (%), lower = more inhibition",at 15 nM,8.44%
CC(C)NC(=O)Nc1ccc2c(c1)C(=O)N([C@@H](C)CO)C[C@H](C)[C@H](CN(C)S(=O)(=O)c1ccc(Cl)cc1)O2,"DiI-HDL uptake signal change vs neutral control (%), lower = more inhibition",at 46 nM,8.74%
CC(C)NC(=O)Nc1cccc2c1O[C@@H](CN(C)S(=O)(=O)c1ccc(Cl)cc1)[C@H](C)CN([C@H](C)CO)C2=O,"DiI-HDL uptake signal change vs neutral control (%), lower = more inhibition",at 420 nM,9.23%
